# RGS4 act: potentiators or activators of RGS4. AID 463111. HEK293 M3R/inducible RGS4, carbachol calcium flux Fluo4; stronger effect = lower value. B-score at 10 µM. hit rate 0.92% among 310,000;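 active means B-score of the integrated calcium signal more than 4 SD below the library mean, with starting fluorescence not abnormally high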;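 further: negative B-score means reduced calcium response which marks RGS4 activation or potentiation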
#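 Assay system: Inducible-RGS4 HEK293 cells carrying M3 receptor | Schedule: Compound preincubation 20 min at room temperature before agonist | Signal: Kinetic calcium fluorescence imaging with Fluo4-AM dye, 2 µM | Read-out basis: B score from integrated fluorescence ratio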
# MrgX1 agonist: agonists of human MrgX1 receptor | Q96LB2 | MrgX1-HEK293 cells, Fluo-4 calcium fluorescence, agonist mode; stronger effect = higher value | B-score at 10 µM | hit rate 0.44% among 310,000 | AID 588627;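 active means calcium response B-score plate-corrected fluorescence ratio at least 3 library SD, with starting fluorescence B-score inside 5 SD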
# Target sequence (Q96LB2 whole entry, looked up): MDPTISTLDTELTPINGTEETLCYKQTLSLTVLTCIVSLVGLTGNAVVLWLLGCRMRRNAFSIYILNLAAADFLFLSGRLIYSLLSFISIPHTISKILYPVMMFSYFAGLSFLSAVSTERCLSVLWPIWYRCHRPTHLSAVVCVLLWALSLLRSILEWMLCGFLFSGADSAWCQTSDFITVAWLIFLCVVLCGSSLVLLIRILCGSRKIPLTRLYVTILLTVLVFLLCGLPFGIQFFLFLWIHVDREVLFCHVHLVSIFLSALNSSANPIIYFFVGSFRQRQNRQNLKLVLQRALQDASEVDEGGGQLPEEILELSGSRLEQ
#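 times = overnight plating, then 30 min 37 °C plus 30 min room-temperature dye loading | assay system = stable human MrgX1 HEK293 cell line | input = fifteen thousand cells per well | signal = kinetic calcium dye fluorescence, Fluo-4 NW | dosing = compound delivered in addition one of three | read-out = B-scored fluorescence response ratio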
# RGS4 block: inhibitors of human RGS4. P49798. HEK293 M3R/RGS4 inducible, Fluo-4 calcium flux; stronger effect = higher value; triggered by carbachol at its EC20. B-score at 10 µM. hit rate 0.45% among 310,000;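 active means B-score, a plate-corrected calcium signal, over three deviations above library mean, with baseline fluorescence within five deviations of library mean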;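 further: RGS4 expression induced by doxycycline in cells with stable M3 receptor; B-score is computed from the integrated fluorescence ratio over baseline after carbachol; higher B-score means a larger calcium signal and so more RGS4 inhibition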
# MrgX1 PAM: allosterically activates human MrgX1 receptor signaling | MrgX1-HEK293, Fluo-4 calcium flux, FDSS; stronger effect = higher value | B-score at 10 µM | hit rate 0.63% among 310,000 | Q96LB2;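 active means plate-corrected calcium response at least 3 library SD above typical, normal starting fluorescence, not activating the receptor alone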;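 further: compound read alongside a low EC10 to EC30 dose of BAM8-22 agonist; peak minus trough fluorescence over baseline measured at the second addition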
# MrgX1 antagonist: human MrgX1 receptor antagonism, primary screen | Q96LB2 | MRGX1-HEK293 calcium flux, Fluo-4, BAM8-22 antagonism; stronger effect = lower value | B-score at 10 µM | hit rate 1.3% among 310,000 | AID 588676;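 active means calcium-response B-score plate-corrected more than 3 library SD below zero, starting fluorescence within 5 deviations, no agonist response on first addition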;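 further: peak minus trough fluorescence over baseline after final BAM8-22 challenge near maximal dose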
# RGS4 inh valid: validation of RGS4 inhibitors; shares compounds with RGS4 block; HEK293 M3R/RGS4, carbachol calcium Fluo-4 fluorescence; carbachol added at its EC20; 0 = buffer wells, 100 = carbachol control; calcium response, % at 10 µM; hit rate 65% among 1,700; AID 492999;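 active means duplicate-averaged calcium response above the buffer-only control mean plus 5 SD of those controls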;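 further: integrated fluorescence ratio F max minus min over baseline F0; higher response in RGS4-induced cells means RGS4 inhibition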
# M3R Ca ctr: counter-screen for RGS4 inhibitors: effect in non-induced cells | HEK293 M3R non-induced, carbachol calcium Fluo-4; submaximal (EC20) carbachol stimulus; buffer wells 0%, carbachol control wells 100% | shares compounds with RGS4 block | hit rate 20% among 1,900 | activity (percent), % at 10 µM; call rule not given here;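 further: RGS4 induction absent so cells express M3R without RGS4; higher means more calcium signal and flags a non-specific hit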
# M3R basal Ca ctr: signal in non-induced cells without carbachol, RGS4 inhibitor counter-screen; shares compounds with RGS4 block; HEK293 M3R/RGS4 non-induced, Fluo-4 calcium, no carbachol; normalised: buffer wells 0%, carbachol wells 100%; calcium response (agonist-mode artifact), % at 10 µM; hit rate 22% among 1,900;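 active means duplicate-averaged calcium rise in uninduced cells above buffer wells' mean plus 5 SD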
# Starred values were filed as active, the others as inactive; i = inactive; . = not tested or not shown. The list is not random: actives were taken first. Their share in the collection is about 3.5%.
SMILES,RGS4 act,MrgX1 agonist,RGS4 block,MrgX1 PAM,MrgX1 antagonist,RGS4 inh valid,M3R Ca ctr,M3R basal Ca ctr
CO/N=C/NC(=O)C1=NOC(CNc2ncc(C(F)(F)F)cc2Cl)C1 (stereo not given),i,i,i,i,i,.,.,.
Cc1nc2ccccc2c2oc(C(=O)N3CC(C)CC(C)C3)cc12 (stereo not given),i,i,i,i,i,.,.,.
COCCNC(=O)C(C)OC(=O)c1cc2occc2n1C (stereo not given),i,i,i,i,i,.,.,.
COc1ccc(N2C(=O)CSC2c2ccccc2)cc1 (stereo not given),i,i,i,i,i,.,.,.
CCOC(=O)[C@@H]1[C@H]2COc3cc(OC)ccc3[C@@H]2N2C(=O)N(c3ccc(OC)cc3)C(=O)[C@]12C,i,i,i,i,i,.,.,.
O=C(NCC(c1ccco1)N1CCN(c2ccccc2F)CC1)c1ccc2c(c1)OCO2 (stereo not given),i,i,i,i,i,.,.,.
COc1ccc(/C=C2/C(=N)N3N=C(CC(=O)N4CCCC4)SC3=NC2=O)cc1OC,i,i,i,i,i,.,.,.
COc1cccc(C2C(C(=O)c3cc4cccc(OC)c4o3)=C(O)C(=O)N2c2cc(C)on2)c1OC (stereo not given),i,i,i,i,i,.,.,.
CCOC(=O)C1CCN(Cc2cc(=O)oc3cc(C)c(Cl)cc23)CC1,i,i,9.3*,i,i,5.0%*,i,i
CC(C)(C)c1ccc(-c2nc(NCc3cccnc3)c3ccccc3n2)cc1,i,i,8.6*,i,i,18%*,i,i
CCOC(=O)c1cc2c(nc1C)-c1cc(Cl)cc(Cl)c1OC2O (stereo not given),i,i,i,i,i,.,.,.
CN(C)c1ccc(/C=C2/NC(=O)NC2=O)cc1,i,i,i,i,i,.,.,.
O=C(c1ccc(Cl)nc1)c1cccs1,i,i,i,i,i,.,.,.
Cc1cccc(NC(=O)CSc2nnc(CNC(=O)c3ccc(S(=O)(=O)N(C)C)cc3)n2-c2ccc(F)cc2)c1,i,i,i,i,i,.,.,.
COC(=O)C1=C(C(=O)OC)[C@@H]2N(C)c3ccc(OC)cc3[C@@]23C[C@@H](C(=O)OC)N(C(=O)c2cc(C)oc2C)C3=N1,i,i,i,i,i,.,.,.
Nc1c(S(=O)(=O)c2cccs2)c2nc3ccccc3nc2n1Cc1ccc2c(c1)OCO2,i,i,6.9*,i,i,9.5%*,i,i
COCCNC(=O)c1ccc2c3n(nc2c1)-c1ccc(C)cc1CO3,i,i,i,i,i,.,.,.
O=C(O)c1cccc(N2C(=O)c3ccc(C(=O)c4cccc([N+](=O)[O-])c4)cc3C2=O)c1,i,i,i,i,i,.,.,.
O=C(NC1CC1)C1=C[C@H](c2ccc(C(F)(F)F)cc2)C[C@H](OCc2ccc(CO)cc2)O1,i,i,i,i,i,.,.,.
CN(C)CCN(C(=O)c1ccc(C(=O)c2ccccc2)cc1)c1nc2cc3c(cc2s1)OCO3,i,i,i,i,i,.,.,.
CCC1(C)Cc2ccccc2-c2nc(NCCO)[nH]c(=O)c21 (stereo not given),i,i,8*,i,i,20%*,i,i
O=C(Cn1ccc(C(F)(F)F)n1)N=Nc1c(O)[nH]c2ccccc12,i,i,i,i,i,.,i,i
O=C(Nc1nnc(-c2ccc3c(c2)OCCO3)o1)C1CCCCC1,i,i,8.4*,i,i,7.0%*,i,i

# Screening data from PubChem.
